# Most compounds without a hit are left out; they make up all but 2.6% or so of the library.
# SIAE primary: human SIAE inhibitors, primary screen, biochemical, fluorescence polarization, FP-Rh probe, 1536-well HTS; AID 1053197, 2014; Sialate O-acetylesterase (Homo sapiens), Q9HAT2; actives 0.69% (n = 370,000); inhibition, % at 9.66 µM; SIAE FP-Rh probe binding;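 active = inhibition above a cutoff: mean of compounds within the control limits plus 3 SD of those, cut at about 17% in these data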;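 also: 0% = plate median of compound wells and 100% = probe without SIAE protein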
# TCR CD3 inh: inhibitors of human TCR-CD3 interaction, primary screen, biochemical, fluorescence, TAMRA-labeled TCR probe; inhibition, % at 9.4 µM; AID 651800, 2012; T-cell receptor (TCR); actives 0.37% (n = 360,000); in the data active = inhibition above about 19%;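 also: recombinant mutant TCR 2C K166C tagged with TAMRA read by polarization; 0% = receptor in buffer alone and 100% = receptor with positive control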
# PRMT1 FP inh: PRMT1 methyltransferase inhibitors, primary screen, biochemical, fluorescence polarization. actives 1.3% (n = 370,000). Protein arginine N-methyltransferase 1 (Homo sapiens), Q99873. inhibition, % at 2.79 µM. recombinant PRMT1, activity-based probe fluorescence polarization. AID 652257, 2013;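 active = inhibition above about 21% made by adding two undisclosed values, limit read from the data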
# mABHD4 FP: ABHD4 inhibitors, primary screen, biochemical, fluorescence polarization, mouse | (Lyso)-N-acylphosphatidylethanolamine lipase (Mus musculus), Q8VD66 | purified mABHD4, FP-Rh probe fluorescence polarization | inhibition, % at 8.92 µM | actives 0.54% (n = 370,000) | AID 720543, 2013;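 active = inhibition exceeding the mean over every tested compound plus 3 SD, cut at about 30% in these data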;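 also: 0% = plate median of compound wells and 100% = S159A mutant with DMSO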
#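 Test system: mABHD4 protein | Buffer or medium: HEPES pH 7.0 buffer, 150 mM NaCl, 0.01% Pluronic F-127 | Probe or stimulus: FP-Rh fluorescent activity-based probe, added after compound pre-incubation | Timing: Pre-incubation 45 min, probe exposure 60 min, at 25 °C | Technique: Fluorescence polarization, excitation 525 nm, emission 598 nm, BODIPY TMR filters | Repeats: Single well per compound (singlicate)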
# HTRA1 inh: HTRA1 serine protease inhibitors, primary screen, biochemical, fluorescence polarization, HTS; Q92743; recombinant HTRA1, FP-rhodamine activity-based probe; inhibition, % at 5.96 µM; actives 0.5% (n = 340,000); AID 504803, 2011; in the data active = inhibition above about 36%;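 also: 0% = enzyme with DMSO and 100% = wells lacking enzyme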
# Target sequence (Q92743 whole entry, looked up): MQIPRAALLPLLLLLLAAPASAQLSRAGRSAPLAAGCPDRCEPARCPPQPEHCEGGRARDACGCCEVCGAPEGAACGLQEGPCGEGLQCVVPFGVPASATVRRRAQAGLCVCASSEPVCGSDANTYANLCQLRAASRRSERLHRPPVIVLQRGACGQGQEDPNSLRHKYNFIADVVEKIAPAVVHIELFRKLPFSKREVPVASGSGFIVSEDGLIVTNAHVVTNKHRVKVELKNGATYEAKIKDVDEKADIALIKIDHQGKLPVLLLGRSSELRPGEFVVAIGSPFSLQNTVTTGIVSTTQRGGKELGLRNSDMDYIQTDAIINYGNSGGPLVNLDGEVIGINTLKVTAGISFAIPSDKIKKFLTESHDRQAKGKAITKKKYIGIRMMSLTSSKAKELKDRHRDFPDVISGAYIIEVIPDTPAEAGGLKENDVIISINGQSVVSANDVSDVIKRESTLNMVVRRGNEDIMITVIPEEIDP
# PRMT1 inh conf: PRMT1 methyltransferase inhibitors, confirmation, biochemical, fluorescence polarization, triplicate. shares compounds with PRMT1 FP inh. recombinant His-PRMT1, activity-based probe fluorescence polarization. inhibition, % at 2.79 µM. actives 42% (n = 3,300);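 active = mean inhibition across replicates above the hit cutoff derived for the earlier primary screen, cut at about 22% in these data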
# Active calls of the source: *; nt = not tested or not shown.
SMILES,SIAE primary,TCR CD3 inh,PRMT1 FP inh,mABHD4 FP,HTRA1 inh,PRMT1 inh conf
Oc1ccc(Cl)cc1C=Nc1ccc2c3c(cccc13)CC2,-1.2,15.4,39.2*,20.4,20.6,13.2
CC1CCCN(C(=O)c2nn(C)c3c2CSc2ccccc2-3)C1 (stereo not given),4.2,-13.4,31.3*,3.2,-4.9,37.1*
CC(=O)NC1=NC(=O)/C(=C/c2cn(C(C)=O)nc2-c2ccccc2)S1,-8.1,-1.8,30.5*,-20.8,-4.4,26.8*
Cc1ccc(S(=O)(=O)/N=C2/NC(=O)/C(=C/c3ccc(Br)o3)S2)cc1,-45.5,11.1,56.4*,-19.8,-45.4,15.7
COc1ccccc1N1CSC2=C(C#N)C(c3ccc(SC)cc3)CC(=O)N2C1 (stereo not given),-17.2,6.1,38.6*,31.2*,1.0,63.6*
Oc1c(C=NCc2ccccc2)sc2ccccc12,-0.8,-2.4,43.0*,-3.0,7.3,34.3*
CN1CCN(C(=O)c2sc(=S)n(-c3ccccc3)c2N)CC1,2.0,6.8,76.5*,4.8,-4.5,78.7*
O=C1c2ccccc2[C@@H]2Cc3csc[n+]3[C@H]12,2.1,6.2,85.3*,7.9,nt,82.7*
O=C(NC1CCCCC1)C(c1ccccc1)n1c(=O)c(-c2ccco2)nc2ccccc21 (stereo not given),-5.2,-10.4,28.4*,5.2,nt,23.1*
O=c1c2sccc2nc(SCc2cc(=O)n3ccccc3n2)n1Cc1ccccn1,-4.2,-6.3,27.2*,-1.7,nt,15.0
CC(=O)c1sc2nc(-c3cccs3)cc(C(F)(F)F)c2c1N,-2.3,-6.9,31.1*,-2.0,-25.6,19.9
CCC1(CC)Cc2ccccc2C(CC(=O)N2CCOCC2)=N1,1.1,-3.3,35.2*,4.1,2.9,30.8*
COc1ccc(C(=O)Nc2ccc3c(c2)C(=O)N(C)[C@H]2CC[C@H](CC(=O)NCC4CC4)O[C@@H]2CO3)cc1,2.7,nt,-1.0,10.3,nt,nt
CCn1c(SCC(=O)Nc2ccc3c(c2)c2ccccc2n3CC)nnc1-c1ccco1,8.6,1.4,43.2*,15.8,22.9,25.8*
CC1(c2nnnn2Cc2ccccc2)CCCC(=O)N1Cc1cccs1 (stereo not given),-2.8,nt,-3.2,-0.6,nt,nt
NC(=O)/C=C/C(=O)Nc1ccc(Cl)cc1,-0.7,0.4,87.1*,-4.5,2.5,31.5*
CCN(CC)C(=S)SCC(=O)Nc1nc(=O)c2ccccc2s1,0.6,-1.1,44.3*,3.4,-5.0,-6.3
O=C(COC(=O)c1cc(Br)ccc1O)Nc1cc(S(=O)(=O)N2CCCC2)ccc1Cl,-27.1,-8.3,45.3*,-21.6,-24.4,22.5*
Cc1ccc(N2C(=O)CS(=O)C(c3ccccc3)C2=O)cc1C (stereo not given),0.2,5.9,90.4*,3.2,-15.5,89.9*
O=C(O)c1cc(-c2ccc(-c3ccc(F)cc3)o2)nc2ccccc12,3.6,-1.3,85.7*,12.8,1.6,27.4*
O=C1CC(N2CCC(O)(c3ccc(Br)cc3)CC2)C(=O)N1c1ccc(Cl)cc1 (stereo not given),-0.5,-4.5,32.7*,4.7,-1.4,-0.5
COc1ccccc1N1C(=O)c2cccc3c(N(C)CCO)ccc(c23)C1=O,-10.0,11.2,66.4*,-0.2,0.5,46.7*
C(=C\c1ccccc1)/CSc1nnc(Cc2cccs2)n1-c1ccccc1,0.9,nt,0.9,1.0,nt,nt
Cc1cccc(NC(=O)c2cccc(C(=O)Nc3cccc(C)c3)n2)c1,-6.0,4.9,-3.2,-4.8,2.7,nt
CCCCSc1nc2c([nH]1)c(=S)n(C)c(=O)n2C,9.9,0.8,1.3,0.3,-0.6,nt
SMILES,SIAE primary,TCR CD3 inh,PRMT1 FP inh,mABHD4 FP,HTRA1 inh,PRMT1 inh conf
Cc1ccc(CNS(=O)(=O)c2ccc(CN3C(=O)c4cccnc4C3=O)cc2)o1,6.8,-10.1,26.1*,10.1,7.2,13.4
O=C(Cc1ccccc1)NC1CCCc2c1cnn2-c1ccc(F)cc1F (stereo not given),-3.9,nt,3.1,4.8,nt,nt
O=C(N1CCN(c2ccccn2)CC1)C(Cl)(Cl)Cl,-1.0,1.0,-3.1,-2.8,-3.7,nt
COC(=O)[C@H](C)N(Cc1cn(Cc2ccccc2)nn1)S(=O)(=O)c1ccccc1Br,-1.5,nt,-3.1,-3.6,nt,nt
CCCCNC(=O)C[C@H]1C[C@@]2(C(=O)OC)C(=C[C@H](C(C)(C)C)O[C@@H]2C)N(Cc2ccco2)C1=O,-1.7,nt,5.3,2.1,nt,nt
CC(=O)Nc1ccc(NC(=O)CC2SC(=O)N(CC(=O)c3ccccc3)C2=O)cc1 (stereo not given),0.5,5.9,28.6*,-1.2,-1.3,19.7
O=[N+]([O-])c1ccc(NCCCN2CCC(C(O)(c3ccccc3)c3ccccc3)CC2)cc1,2.0,nt,-0.2,2.9,nt,nt
CCN1CCCCC(NC(=O)c2ccccc2)C1=O (stereo not given),-1.1,nt,-6.4,1.4,nt,nt
Cc1ccc(NC(=O)CSc2nc(C)cc(=O)[nH]2)c(C)c1,-1.7,nt,-0.9,0.2,nt,nt
O=C(CSc1nc(O)c(Cc2ccccc2)c(=O)[nH]1)N1CCOCC1,-0.2,7.5,-2.9,-5.6,8.4,nt
COC(=O)[C@]12C[C@H](CC(=O)NCCCN3CCCC3=O)C(=O)N(Cc3ccco3)C1=C[C@H](C(C)(C)C)O[C@@H]2C,-3.5,nt,-0.5,-0.1,nt,nt
C[N+]1=C(N)NC2=C3CCCCC3n3c(=O)n(-c4ccccc4)c(=O)n3C2C1 (stereo not given),1.0,nt,4.4,3.6,nt,nt
CC#CC(=O)N1CCC(Oc2cccc(C(=O)NCc3ccccn3)c2)CC1,9.1,9.4,73.5*,-4.9,2.1,1.7
O=C(O)Cn1cc(C(=S)N2CCCCC2)c2ccccc21,-1.5,-2.2,24.9*,14.5,0.2,5.3
CC(C)C[C@@H]1COc2cc(N3CCCC3)ccc2S(=O)(=O)N1C,0.2,nt,0.9,6.9,nt,nt
